# This is a sample that favours compounds with a hit; in the whole collection about 0.83% have one here.
# ABCG2 block: blocks JC-1 efflux by human ABCG2 transporter; inhibition, % at 6.6 µM; Q9UNQ0; IgMXP3 cells, flow cytometry; 0.1% of 190,000 active;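 active means inhibition above 80%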;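 further: 0% = DMSO and 100% = nicardipine control wells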
# Target sequence (Q9UNQ0 whole entry, looked up): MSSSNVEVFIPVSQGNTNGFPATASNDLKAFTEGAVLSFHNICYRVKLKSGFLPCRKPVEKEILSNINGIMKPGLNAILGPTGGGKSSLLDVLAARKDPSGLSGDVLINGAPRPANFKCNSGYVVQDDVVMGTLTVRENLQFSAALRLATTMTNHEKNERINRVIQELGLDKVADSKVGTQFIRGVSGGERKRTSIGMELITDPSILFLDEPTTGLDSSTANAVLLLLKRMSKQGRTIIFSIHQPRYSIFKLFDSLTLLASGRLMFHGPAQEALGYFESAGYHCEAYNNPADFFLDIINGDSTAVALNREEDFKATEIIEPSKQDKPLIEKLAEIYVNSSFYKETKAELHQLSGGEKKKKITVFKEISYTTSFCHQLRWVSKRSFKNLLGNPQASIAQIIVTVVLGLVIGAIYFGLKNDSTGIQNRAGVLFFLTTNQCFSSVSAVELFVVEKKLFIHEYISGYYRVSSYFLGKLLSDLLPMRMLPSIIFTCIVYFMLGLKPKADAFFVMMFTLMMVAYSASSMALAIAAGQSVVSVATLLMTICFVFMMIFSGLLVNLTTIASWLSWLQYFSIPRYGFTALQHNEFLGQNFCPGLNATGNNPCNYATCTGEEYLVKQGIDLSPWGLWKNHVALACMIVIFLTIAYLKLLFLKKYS
#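 Measure – % inhibition of efflux relative to nicardipine and DMSO · Test system – ABCG2 IgMXP3 and barcoded ABCB1 CCRF-Adr cell mix · Control set – nicardipine as high control, DMSO as low control · Compound – one concentration, 6.6 µM final · Signal – flow cytometry of retained JC-1 fluorescence · Timing – 10 min exposure at 25 °C with rotation, no wash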
# RGS7-Gao reg: human RGS7-Galphao interaction regulation. P09471. Multiplexed bead flow cytometry, RGS7-Galphao binding; actives lie on both sides. binding response (% of control), % at 10 µM. 0.35% of 220,000 active; in the data active means binding response below about 49% or above about 150%; inconclusive means no clear call, values can overlap the other calls; inactive means in between;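 further: fluorescent Galphao held in activated GDP-AlF4 state binding bead-coupled RGS7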
# RGS16-Gao HTS: modulates binding between human RGS16 and Galphao; O15492+P09471; 0.38% of 220,000 active; binding response (% of control), % at 10 µM; AID 1441; bead-based flow cytometry RGS16-Galphao binding, fluorescence; actives lie on both sides;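 further: Galphao activated by GDP with aluminum fluoride before binding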
# RGS8-Gao: regulators of human RGS8-Galphao interaction; multiplexed bead flow cytometry, RGS8-Galphao binding; actives lie on both sides; P09471; response (percent of control binding), % at 10 µM; AID 1423; 0.34% of 220,000 active; in the data active means response below about 60% or above about 140%; inactive means in between;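 further: Galphao activated as the GDP aluminium fluoride complex binding bead-coupled RGS8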
# ABCB1 inh: blocks JC-1 efflux by human ABCB1 transporter | P08183 | CCRF-Adr cells, flow cytometry | inhibition, % at 6.6 µM | 0.067% of 190,000 active | AID 1326; in the data active means inhibition above about 40%;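 further: 0% = vehicle and 100% = reference inhibitor; higher value means more JC-1 retained so stronger ABCB1 efflux block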
# RGS4-Gao reg: human RGS4-Galphao interaction regulation | Multiplexed bead flow cytometry, RGS4-Galphao binding; actives lie on both sides | binding response (% of control), % at 10 µM | P09471 | 0.33% of 220,000 active; in the data active means binding response below about 49% or above about 150%; inactive means in between;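 further: fluorescent Galphao activated with aluminum fluoride binding bead-coupled RGS4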
# RGS4-Gao HTS: regulators of human RGS4-Galphao interaction. RGS4–Galpha-o binding response, % at 10 µM. 99% of 1,600 active. AID 1504. shares compounds with RGS16-Gao HTS. multiplexed bead flow cytometry, RGS–Galpha-o binding;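 further: fluorescently labeled Galpha-o bound to GDP with aluminium fluoride binding biotinylated RGS beads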
# Avidin counter: interferes with biotinylated probe binding to avidin beads; shares compounds with RGS16-Gao HTS; streptavidin beads, fluorescein-biotin binding, flow cytometry; inhibition, % at 10 µM; 1,700 tested, under 10 active; AID 1783;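 active means inhibition above 50%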;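 further: median green fluorescence of gated singlet beads compared with DMSO control wells; 0% = DMSO wells and 100% = complete loss of bead fluorescence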
# RGS8-Gao confirm: confirmation of regulators of human RGS8-Galphao interaction; shares compounds with RGS16-Gao HTS; bead-based flow cytometry RGS8-Galphao binding, fluorescence; actives lie on both sides; binding response (% of control), % at 10 µM; 3% of 1,700 active; AID 1836; in the data active means binding response below about 72% or above about 130%; inactive means in between;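 further: Galphao activated as GDP AlF4 complex before binding bead RGS8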
# RGS7-Gao single: confirmation of regulators of human RGS7-Galphao interaction; shares compounds with RGS16-Gao HTS; bead-based flow cytometry RGS7-Galphao binding; actives lie on both sides; response (percent of control binding), % at 10 µM; 7.8% of 1,700 active; AID 1837; in the data active means response below about 75% or above about 130%; inactive means in between;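 further: fluorescent Galphao activated with GDP and aluminum fluoride binding bead-coupled RGS7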
# RGS16-Gao conf: RGS16-Galphao interaction regulation, single point confirmation; bead-based flow cytometry, RGS16-Galphao binding; actives lie on both sides; shares compounds with RGS16-Gao HTS; 4% of 1,700 active; response (% of control binding), % at 10 µM; in the data active means response below about 74% or above about 130%; inactive means in between;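 further: Galphao activated as the GDP aluminium fluoride complex binding bead-coupled RGS16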
# RGS4-Gao confirm: confirmation of regulators of human RGS4-Galphao interaction. 4% of 1,700 active. shares compounds with RGS16-Gao HTS. RGS4-Galphao binding, multiplexed bead flow cytometry; actives lie on both sides. binding response (% of control), % at 10 µM. AID 1840; in the data active means binding response below about 74% or above about 130%; inactive means in between
# RGS19-Gao single: confirmation of regulators of human RGS19-Galphao interaction | bead-based flow cytometry RGS19-Galphao binding; actives lie on both sides | response (percent of control binding), % at 10 µM | 5% of 1,700 active | shares compounds with RGS16-Gao HTS | AID 1841; in the data active means response below about 50% or above about 160%; inactive means in between;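 further: 100% = no compound control and 0% = blank background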
# * = called active by the depositor; ? = inconclusive; · = no result shown; [ ] = dose if it differs, or a comment. Unless noted, how the calls were made is not given here.
SMILES,ABCG2 block,RGS7-Gao reg,RGS16-Gao HTS,RGS8-Gao,ABCB1 inh,RGS4-Gao reg,Avidin counter,RGS8-Gao confirm,RGS7-Gao single,RGS16-Gao conf,RGS4-Gao confirm,RGS19-Gao single,others
O=C(O)CCCCCN1C(=O)/C(=C\c2ccncc2)SC1=S,2.5,100.3,204.9,122.2,-0.2,102.4,·,·,·,·,·,·,
C(=N\Nc1ccc2ccccc2n1)/c1ccc2c(c1)OCCO2,-2.1,111.2,248.8,140.2*[activator],-0.4,111.2,0.3,100.8,102.0,101.4,99.3,104.0,RGS4-Gao HTS=111.2*
C=CCN(c1ccc(C(=O)Nc2cccc([N+](=O)[O-])c2)cc1)S(C)(=O)=O,6.2,100.5,100.9,100.0,0.5,99.0,·,·,·,·,·,·,
Cc1ccc(C(CCN(Cc2ccccc2)C(=O)c2ccco2)c2ccco2)cc1 (stereo not given),4.9,95.8,103.5,101.4,1.5,96.3,·,·,·,·,·,·,
Cc1nn(C)c(C)c1C1C(C#N)=C(N)Oc2n[nH]c(C)c21 (stereo not given),-5.7,109.4,230.3*[activator],140.3*[activator],-0.2,109.6,-1.4,100.7,98.6,101.7,101.1,118.1,RGS4-Gao HTS=109.6*
Cc1ccccc1-c1ccc(=O)n(CC(=O)Nc2ccc(N3CCOCC3)cc2)n1,2.1,·,·,·,0.5,·,0.1,95.9,99.1,97.6,97.8,101.8,
O=C(CN1C(=O)NC2(CCCCCCC2)C1=O)N1CCN(C(=O)c2ccco2)CC1,1.0,118.1,199.2*[activator],125.0,0.2,119.8,-1.5,100.6,90.7,98.7,94.0,100.4,RGS4-Gao HTS=119.8*
O=c1oc2c(O)c(O)cc3c(=O)oc4c(O)c(O)cc1c4c23,-3.4,31.0*,80.5,53.9*,-0.8,51.2,·,·,·,·,·,·,RGS4-Gao HTS=51.2*
CCOC(=O)C1CCCN(C(=O)Cn2sc3nc(C)cc(C)c3c2=O)C1 (stereo not given),2.2,95.3,17.5*,58.0*,1.3,89.5,-1.3,61.1*,74.9*,15.6*,73.1*,15.4*,RGS4-Gao HTS=89.5*
Cc1nn(C(=O)N2CCCCC2)c(C)c1CN1C(=O)c2ccccc2C1=O,0.3,·,·,·,0.3,·,0.2,102.5,104.7,102.6,102.7,66.3,
Nc1nnc(-c2ccc(Cl)c([N+](=O)[O-])c2)s1,17.0,?,99.0,98.5,2.1,102.9,·,·,·,·,·,·,
O=C(Nc1ccccc1N1CCOCC1)c1ccc2nc[nH]c2c1,4.5,102.8,109.1,107.4,0.4,105.9,·,·,·,·,·,·,
COc1ccc(Nc2ccc(N3C(=O)CCCC3=O)cc2[N+](=O)[O-])c(OC)c1,7.7,101.8,120.7,105.3,0.6,99.2,·,·,·,·,·,·,
NC(=O)CSc1nnc(-c2ccco2)n1N,2.6,·,·,·,0.1,·,0.5,101.3,98.4,96.7,97.6,101.5,
Cc1ccc(NCc2n[nH]c(=S)n2Cc2ccccc2)cc1Cl,-1.7,166.9*[activator],102.7,97.6,-0.8,110.9,0.9,101.4,110.0,99.7,102.1,106.0,RGS4-Gao HTS=110.9*
COc1ccc(C2CC(c3cccc(OC)c3OC)n3nnnc3N2)cc1 (stereo not given),5.6,100.0,97.3,98.8,1.1,96.2,·,·,·,·,·,·,
OC1CCN(c2ncnc3c2nnn3Cc2c(F)cccc2Cl)CC1,12.8,152.3*[activator],·,118.1,0.4,130.8,0.0,80.8,70.2*,77.9,78.8,76.7,RGS4-Gao HTS=130.8*
Cc1nn(C(=O)c2cccs2)c(C)c1CN1C(=O)c2ccccc2C1=O,1.9,95.5,100.7,101.9,0.5,103.9,·,·,·,·,·,·,
NNC(=O)c1csc(CS(=O)(=O)c2ccc(Cl)cc2)n1,·,?,101.5,85.6,·,110.6,0.1,108.8,116.5,111.3,110.7,96.9,
CC1CCN(S(=O)(=O)c2cn(CC(=O)N3CC(C)CC(C)C3)c(=O)c3ccccc23)CC1 (stereo not given),14.3,103.4,185.0,124.9,4.8,112.1,·,·,·,·,·,·,
O=C(N/N=C/c1ccc(N2CCOCC2)o1)c1cccc([N+](=O)[O-])c1,-2.9,86.6,17.9*,63.4,-0.2,87.0,0.2,96.9,91.9,96.6,95.8,68.6,RGS4-Gao HTS=87.0*
CN(C(=O)c1cc2nc(-c3ccco3)cc(C(F)(F)F)n2n1)C1CCCCC1,29.9,35.1*,35.5,46.6*,1.0,38.7*,·,·,·,·,·,·,
COC(=O)c1c(-c2ccc(C(C)(C)C)cc2)csc1NC(=O)C1C2CCC(O2)C1C(=O)O (stereo not given),-8.1,125.2,5.6*,75.3,-1.3,93.6,2.8,83.7,135.2*[activator],73.3*,96.4,75.7,RGS4-Gao HTS=93.6*
O=C(O)c1cc(C(F)(F)F)nc2c(C(F)(F)F)cccc12,1.4,174.3*[activator],122.6,103.4,0.6,142.6,·,·,·,·,·,·,RGS4-Gao HTS=142.6*
CCn1c(SCC(N)=O)nnc1-c1ccco1,0.6,99.8,99.3,99.3,0.2,100.2,·,·,·,·,·,·,
COc1ccc(C(CC(=O)O)NS(=O)(=O)c2ccc(C)cc2)cc1 (stereo not given),4.5,101.3,97.4,99.5,1.5,98.7,·,·,·,·,·,·,
COc1ccc(N2Cc3ccccc3C2=NC(=O)c2cncc(Br)c2)cc1,1.1,?,102.4,102.9,0.7,102.3,·,·,·,·,·,·,
O=C(NCC1CCCO1)C1CCC(CNS(=O)(=O)c2ccccc2)CC1 (stereo not given),0.5,98.8,104.8,100.9,0.5,100.3,·,·,·,·,·,·,
CC(C)Cn1c(SCC(=O)N2CCc3ccccc3C2)nc2cc(Cl)ccc2c1=O,26.5,101.3,106.1,102.3,24.9,101.3,·,·,·,·,·,·,
C/C(=N\NC(=O)Cc1cccn1C)c1cccs1,4.1,31.2*,27.3,29.5*,-1.8,34.2*,-1.3,102.4,103.8,102.0,103.7,106.1,

# Source: PubChem
